The values below come from ChEMBL document CHEMBL5712094, “The Gridlock transcriptional repressor impedes vertebrate heart regeneration by restricting expression of lysine methyltransferase” (2020).

The source made the active and inactive calls. No cut-off for these calls is given here.

The target of assay [1] is N-lysine methyltransferase SMYD2 (Homo sapiens) (UniProt Q9NRG4). The assay can be described thus: Inhibition of Smyd2 KMT activity in human HEK 293T cells co-transfected with Flag-STAT3 and HA-Smyd2b assessed as decrease in Stat3 methylation at 15 to 25 uM for 6 hrs by Co-IP assay. As to conditions: dose 15-25 µM. The assay is classed as cell-based. Put shortly:
(§1)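 HEK 293T cells were co-transfected with Flag-Stat3 and HA-Smyd2b. Compound was added at 15 or 25 µM for 6 h, or at 2.5 or 5 µM for 28 h, before harvest at 48 h post-transfection. Lysates were made in denaturing buffer with 1% SDS at 100°C for 20 min, then diluted to 0.1% SDS. Stat3 was immunoprecipitated with anti-Flag beads for 4 h. Blots were probed for methyl-lysine and P-Stat3, normalized to Flag-Stat3. n=3.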

Assay [2] is described as follows: In vivo inhibition of Smyd2 KMT activity in Zebrafish assessed as decrease in cardiomyocyte proliferation at 10 uM by immunostaining analysis relative to control. Conditions: Danio rerio, Cardiac muscle cell. It is filed as functional. Summed up: (§2)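 Adult zebrafish (WT siblings or grl5nt−/− mutants) underwent ventricular apex resection. Bath treatment in aquarium water ran from 6 to 7 dpa, with 0.5‰ DMSO as the vehicle control. Hearts were fixed at 7 dpa in 4% PFA and cut as 10 µm cryosections. Sections were given antigen retrieval at 98°C for 20 min, then stained for PCNA and Mef2. For each heart, 4-6 sections with the largest injury were imaged with a 10× objective. PCNA+Mef2+/Mef2+ cells were counted in a fixed region around the injury, and the section values were averaged per heart. n=5-11 fish.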

Assay [3] concerns Cardiac Muscle Cell. The assay can be described thus: In vivo inhibition of Smyd2 KMT activity in grl5nt-/- mutant Zebrafish assessed as decrease in p-STAT3 level cardiomyocyte at 10 uM by immunostaining analysis. The assay is classed as functional, cell-based. Conditions: Danio rerio. Put shortly:
(§3)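 grl5nt−/− zebrafish underwent ventricular resection and were bath-treated in aquarium water from 6 to 7 dpa, with 0.5‰ DMSO as vehicle. Cryosections at 7 dpa were double-immunostained for P-Stat3 and Mef2. CMs with nuclear or perinuclear cytosolic P-Stat3 were counted in the injury border zone. n=4-6 fish; mean±s.e.m.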

Assay [4] concerns the target N-lysine methyltransferase SMYD2 (Homo sapiens) (UniProt Q9NRG4). The assay can be described thus: Inhibition of Smyd2 KMT activity in human HEK 293T cells co-transfected with Flag-STAT3 and HA-Smyd2b assessed as decrease in Stat3 phosphorylation at 15 to 25 uM for 6 hrs by Co-IP assay. It is filed as cell-based. As to conditions: dose 15-25 µM. Put shortly:
as §1

Assay [5] has as its system Cardiac Muscle Cell. The assay can be described thus: In vivo inhibition of Smyd2 KMT activity in grl5nt-/- mutant Zebrafish assessed as decrease in cardiomyocyte proliferation at 10 uM by immunostaining analysis. The assay is classed as functional, cell-based. As to conditions: Danio rerio. Put shortly:
as §2

Assay [6] deals with N-lysine methyltransferase SMYD2 (Homo sapiens) (UniProt Q9NRG4). Nature of the assay: Inhibition of Smyd2 KMT activity in human HEK 293T cells co-transfected with Flag-STAT3 and HA-Smyd2b assessed as decrease in Stat3 methylation at 5 to 2.5 uM for 28 hrs by Co-IP assay. Conditions: dose 5-2.5 µM. It is filed as cell-based. Put shortly: as §1
Chain of N-lysine methyltransferase SMYD2 (Homo sapiens) (Q9NRG4 whole entry): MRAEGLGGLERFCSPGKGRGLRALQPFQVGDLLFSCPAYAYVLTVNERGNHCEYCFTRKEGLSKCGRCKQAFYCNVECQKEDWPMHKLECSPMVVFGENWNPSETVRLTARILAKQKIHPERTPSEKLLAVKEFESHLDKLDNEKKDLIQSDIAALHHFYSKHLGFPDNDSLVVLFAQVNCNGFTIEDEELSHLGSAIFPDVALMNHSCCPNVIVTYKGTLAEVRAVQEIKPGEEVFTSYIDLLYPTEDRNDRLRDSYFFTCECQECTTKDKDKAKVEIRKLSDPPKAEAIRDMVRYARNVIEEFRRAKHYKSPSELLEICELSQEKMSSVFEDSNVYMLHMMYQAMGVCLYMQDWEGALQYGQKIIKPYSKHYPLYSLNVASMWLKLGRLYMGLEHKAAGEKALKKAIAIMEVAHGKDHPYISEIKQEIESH
A short description of assay [7]: In vivo inhibition of Smyd2 KMT activity in Zebrafish assessed as decrease in cardiomyocyte proliferation at 5 uM by immunostaining analysis relative to control. It is filed as functional. As to conditions: Danio rerio, Cardiac muscle cell. Put shortly: as §2
Assay [8] deals with Cardiac Muscle Cell. The assay can be described thus: In vivo inhibition of Smyd2 KMT activity in grl5nt-/- mutant Zebrafish assessed as decrease in p-STAT3 level cardiomyocyte at 5 uM by immunostaining analysis. The assay is classed as functional, cell-based. As to conditions: Danio rerio. Put shortly: as §3
For assay [9], the target named is N-lysine methyltransferase SMYD2 (Homo sapiens) (UniProt Q9NRG4). Nature of the assay: Inhibition of Smyd2 KMT activity in human HEK 293T cells co-transfected with Flag-STAT3 and HA-Smyd2b assessed as decrease in Stat3 phosphorylation at 5 to 2.5 uM for 28 hrs by Co-IP assay. As to conditions: dose 5-2.5 µM. The assay is classed as cell-based. Summed up:
as §1

Assay [10] relates to Cardiac Muscle Cell. The assay can be described thus: In vivo inhibition of Smyd2 KMT activity in grl5nt-/- mutant Zebrafish assessed as decrease in cardiomyocyte proliferation at 5 uM by immunostaining analysis. The assay is classed as functional, cell-based. As to conditions: Danio rerio. Summed up:
as §2

One may read the inhibition in vivo as how much of the control response was suppressed. For `O=C1COc2c(CCNCCN(C(=O)CCNCCc3ccc(Cl)c(Cl)c3)C3CCCCC3)ccc(O)c2N1`, the inhibition result (in assay [1]; in the assay on Cardiac Muscle Cell [3]; in [4]; in the assay on Cardiac Muscle Cell [5]) was “Active” throughout. In assay [2], the inhibition in vivo at 10 µM stood at 34%.
With `Cc1cn(CCN2CCN(c3ccccc3-c3cc(C#N)cc(C(=O)NCCCN4CCCC4)c3)CC2)c2ccccc12`, the inhibition entry (in assay [6]; in the assay with Cardiac Muscle Cell [8]; in assay [9]; in the assay on Cardiac Muscle Cell [10]) was “Active” each time. In addition, in assay [7], the inhibition in vivo at 5 µM was 25%.
